SMILES strings stand for the structures.

The results in this text go back to ChEMBL document CHEMBL1133118 (J Med Chem, 2000).

Experiment [1] deals with Adenosine receptors; A2b & A3 (Homo sapiens) (UniProt P29275+P0DMS8). Nature of the experiment: Ratio of binding affinity of human A2B receptor to that of human A3 receptor. The class given is protein assay. A digest of the protocol: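 Ki ratio, n=3-6, 6–8 concentrations. A2B in HEK-293 membranes (20 μg): 40 nM [3H]DPCPX, 50 mM Tris HCl, 10 mM MgCl2, 1 mM EDTA, 0.1 mM benzamidine pH 7.4, 2 IU/mL adenosine deaminase, 60 min at 25 °C, nonspecific with 100 μM NECA. A3 in CHO membranes (50 μg): 1 nM [3H]MRE3008-F20, 120 min at 4 °C.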

Experiment [2] deals with T1, Adenosine receptor A3 (Homo sapiens) (UniProt P0DMS8).
T1 sequence (whole entry): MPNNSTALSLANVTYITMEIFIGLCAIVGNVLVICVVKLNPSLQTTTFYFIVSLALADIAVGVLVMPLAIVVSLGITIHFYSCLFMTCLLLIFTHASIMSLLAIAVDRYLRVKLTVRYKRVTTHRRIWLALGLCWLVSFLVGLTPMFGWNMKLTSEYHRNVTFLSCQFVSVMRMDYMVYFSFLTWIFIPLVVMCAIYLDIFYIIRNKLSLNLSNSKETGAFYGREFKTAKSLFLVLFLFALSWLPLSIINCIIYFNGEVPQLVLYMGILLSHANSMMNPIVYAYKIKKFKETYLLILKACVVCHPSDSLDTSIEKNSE
Nature of the experiment: Percentage of blockade by 1 uM of the inhibition by 100 nM IB-MECA-inhibited cAMP accumulation in CHO cells expressing human adenosine A3 receptor. The experiment is classed as functional, cell-based. A digest of the protocol: (§1)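 CHO cells stably expressing human A3 receptor; membranes in 50 mM Tris HCl, 10 mM MgCl2, 1 mM EDTA pH 7.4 with 5 μM GTP, 0.5 mM […] and 2.0 IU/mL adenosine deaminase. Preincubated 10 min at 37 °C, then IB-MECA (100 nM) and/or antagonist with 1 mM ATP and 10 μM forskolin for 10 min. Boiled 2 min. cAMP read by [3H]cAMP competition with adrenal binding protein.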
(cAMP levels reflect the balance of adenylyl cyclase and phosphodiesterase activity.)

Experiment [3] deals with T2, Adenosine receptor A1 (Homo sapiens, UniProt P30542).
T2 sequence (P30542 whole entry): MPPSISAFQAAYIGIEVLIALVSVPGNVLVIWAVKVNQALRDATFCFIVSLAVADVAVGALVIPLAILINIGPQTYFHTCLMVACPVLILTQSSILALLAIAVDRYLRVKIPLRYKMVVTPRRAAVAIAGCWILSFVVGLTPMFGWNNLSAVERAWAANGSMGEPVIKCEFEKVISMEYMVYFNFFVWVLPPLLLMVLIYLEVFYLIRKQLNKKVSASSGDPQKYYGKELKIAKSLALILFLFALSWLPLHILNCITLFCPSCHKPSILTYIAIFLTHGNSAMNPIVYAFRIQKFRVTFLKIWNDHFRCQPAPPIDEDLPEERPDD
The experiment in a line: Displacement of [3H]DPCPX from human adenosine A1 receptor expressed in CHO cells; range 170-358. The experiment is classed as cell-based.

In experiment [4] the target is T3, Adenosine receptor A2a (Homo sapiens, UniProt P29274). Nature of the experiment: Displacement of [3H]-SCH- 58261 from human adenosine A2A receptor expressed in CHO cells; range 267-453. The experiment is classed as cell-based. Background: In a radioligand displacement assay an active substance lowers the binding of a labelled ligand.
T3 sequence (P29274 whole entry): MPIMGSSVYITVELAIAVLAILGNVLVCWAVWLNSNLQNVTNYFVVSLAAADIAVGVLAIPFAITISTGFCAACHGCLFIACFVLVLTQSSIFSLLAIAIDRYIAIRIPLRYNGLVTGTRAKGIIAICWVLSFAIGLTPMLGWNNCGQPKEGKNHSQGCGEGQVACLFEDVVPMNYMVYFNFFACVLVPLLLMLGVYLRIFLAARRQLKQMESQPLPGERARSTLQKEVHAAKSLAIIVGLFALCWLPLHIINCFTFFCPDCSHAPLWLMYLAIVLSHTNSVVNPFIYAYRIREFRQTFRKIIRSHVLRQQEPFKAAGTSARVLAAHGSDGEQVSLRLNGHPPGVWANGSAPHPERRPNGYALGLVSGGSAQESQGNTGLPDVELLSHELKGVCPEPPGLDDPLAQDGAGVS
Experiment [5] concerns the target T4, Adenosine receptor A3 (Homo sapiens, UniProt P0DMS8).
T4 sequence (P0DMS8 whole entry): T1 sequence (whole entry)
The experiment in a line: biochemical.

In experiment [6] the target is Adenosine receptors; A1 & A3 (Homo sapiens) (UniProt P30542+P0DMS8). The experiment in a line: Ratio of binding affinity of human A1 receptor to that of human A3 receptor. The class given is protein assay. An outline of the steps: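 Ki ratio from displacement in CHO membranes, 6–8 concentrations, n=3-6, filtration counting. A1: 1 nM [3H]DPCPX, 50 μg protein, 120 min at 25 °C, nonspecific with 10 μM CHA. A3: 1 nM [3H]MRE3008-F20, 50 μg protein, Tris/10 mM MgCl2 pH 7.4, 120 min at 4 °C, nonspecific with 1 μM MRE3008-F20.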

In experiment [7] the target is T5, Adenosine receptor A2b (Homo sapiens, UniProt P29275).
T5 sequence (P29275 whole entry): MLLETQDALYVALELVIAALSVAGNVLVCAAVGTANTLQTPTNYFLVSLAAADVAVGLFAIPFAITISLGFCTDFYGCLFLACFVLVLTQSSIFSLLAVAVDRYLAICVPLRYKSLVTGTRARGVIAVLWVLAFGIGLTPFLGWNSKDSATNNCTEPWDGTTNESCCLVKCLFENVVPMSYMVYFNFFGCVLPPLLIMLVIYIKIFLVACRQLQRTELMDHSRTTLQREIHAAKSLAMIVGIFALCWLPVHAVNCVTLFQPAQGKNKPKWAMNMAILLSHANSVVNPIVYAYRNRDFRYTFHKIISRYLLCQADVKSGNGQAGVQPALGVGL
The experiment in a line: Displacement of [3H]DPCPX from Adenosine A2b receptor expressed in HEK-293 cells; range 934-1327.

Experiment [8] has as its target T1, Adenosine receptor A3 (Homo sapiens). Nature of the experiment: Percent reversal of 100 nM IB-MECA-inhibited cAMP accumulation in CHO cells expressing human adenosine A3 receptor at 1 uM; range 63-110. The experiment is classed as functional, cell-based. A digest of the protocol:
as §1

Experiment [9] deals with T5, Adenosine receptor A2b. The experiment in a line: Displacement of [3H]DPCPX from Adenosine A2b receptor expressed in […]; range 1531-1920. The experiment is classed as cell-based.
In experiment [10] the target is T3, Adenosine receptor A2a. The experiment in a line: Displacement of [3H]-SCH- 58261 from human adenosine A2A receptor expressed in CHO cells; range 461-645. The experiment is classed as cell-based.
For experiment [11], the target named is T2, Adenosine receptor A1. The experiment in a line: Displacement of [3H]DPCPX from human adenosine A1 receptor expressed in CHO cells; range 632-1003. The experiment is classed as cell-based.
Experiment [12] has as its target T4, Adenosine receptor A3. Nature of the experiment: Displacement of [3H]MRE3008-F20 from human adenosine A3 receptor expressed in CHO cells; range 0.63-1.00. The class given is cell-based.
In experiment [13] the target is T4, Adenosine receptor A3. Nature of the experiment: Inhibition of cAMP accumulation in CHO cells expressing human adenosine A3 receptor; range 5.1-8.9. The class given is functional, cell-based. A digest of the protocol: as §1
Experiment [14] deals with T5, Adenosine receptor A2b. Nature of the experiment: Displacement of [3H]DPCPX from Adenosine A2b receptor expressed in […]; range 1637-2582. The class given is cell-based.
For experiment [15], the target named is T5, Adenosine receptor A2b. Nature of the experiment: Displacement of [3H]-DPCPX from Adenosine A2b receptor expressed in […]; range 52-65. The experiment is classed as cell-based.
Experiment [16] has as its target T3, Adenosine receptor A2a. The experiment in a line: Displacement of [3H]-SCH- 58261 from human adenosine A2A receptor expressed in CHO cells; range 850-1230. The experiment is classed as cell-based.
For experiment [17], the target named is T4, Adenosine receptor A3. The experiment in a line: biochemical. This is another data set of the same source.
Experiment [18] deals with T1, Adenosine receptor A3 (Homo sapiens). As to conditions: CHO, 1 uM.
In experiment [19] the target is T2, Adenosine receptor A1. Nature of the experiment: Displacement of [3H]DPCPX from human adenosine A1 receptor expressed in CHO cells; range 254-356. The class given is cell-based.
In experiment [20] the target is T4, Adenosine receptor A3. The experiment in a line: biochemical. This is another data set of the same source.
In experiment [21] the target is T5, Adenosine receptor A2b. Nature of the experiment: Displacement of [3H]DPCPX from Adenosine A2b receptor expressed in CHO cells; range 35-45. The experiment is classed as cell-based. As to conditions: in the assay text read “HEK-293 cells” for “CHO cells”. An outline of the steps:
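Human recombinant A2B receptor was expressed in HEK-293 cell membranes (20 μg protein). Incubated with 40 nM [3H]DPCPX in 50 mM Tris HCl, 10 mM MgCl2, 1 mM EDTA, 0.1 mM benzamidine, pH 7.4, with 2 IU/mL adenosine deaminase, at least 6–8 test concentrations, 60 min, 25 °C. Nonspecific binding was taken with 100 μM NECA; n=3-6.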

The target in experiment [22] is T3, Adenosine receptor A2a. The experiment in a line: Displacement of [3H]-SCH- 58261 from human adenosine A2A receptor expressed in CHO cells; range 1.90-3.37. The class given is cell-based.

For orientation: inhibition means the share of the control response that was lost under treatment. For orientation: Ki means a measure of affinity in units of concentration, obtained from inhibition or displacement. On to `Nc1nc2nn(CCc3cc(Br)c(Br)cc3Br)cc2c2nc(-c3ccco3)nn12`, for which the results for the Ratio in [1] and in experiment [6] were 0.25 and 0.06, respectively. Further, the inhibition in experiment [2] came out at 3%. The Ki was 247 nM on Adenosine receptor A1 [3], 348 nM at Adenosine receptor A2a [4], 4480 nM at Adenosine receptor A3 [5] and 1110 nM at Adenosine receptor A2b [7].
What is called IC50 is the concentration needed to halve the response being measured. Regarding `COc1ccc(NC(=O)Nc2nc3nn(C(C)(C)C)cc3c3nc(-c4ccco4)nn23)cc1`, the results for the Ratio in experiment [1] and in experiment [6] were 2140 and 995, respectively. Further, the inhibition in experiment [8] amounted to 84%. Besides, the inhibition constant (Ki) is 1720 nM at Adenosine receptor A2b [9], 545 nM at Adenosine receptor A2a [10], 796 nM at Adenosine receptor A1 [11] and 0.8 nM at Adenosine receptor A3 [12]. On Adenosine receptor A3 [13], this molecule came in with an IC50 of 6.8 nM.
Molecule `CCCn1cc2c(nc(NC(=O)Nc3ccc(OC)cc3)n3nc(-c4ccco4)nc23)n1` yielded an inhibition constant (Ki) at Adenosine receptor A2b [14] of 2060 nM.
`COc1ccc(NC(=O)Nc2nc3nn(CC=C(C)C)cc3c3nc(-c4ccco4)nn23)cc1`: the Ratio in experiment [1] came out at 1.45; in [6] it was 7.5. The inhibition constant Ki is 58 nM on Adenosine receptor A2b [15], 1020 nM on Adenosine receptor A2a [16], 40 nM on Adenosine receptor A3 [17] and 300 nM at Adenosine receptor A1 [19]. Moreover, in experiment [18], the inhibition was determined as 42%.
On to `CCCn1cc2c(nc(N)n3nc(-c4ccco4)nc23)n1`, for which the inhibitory constant (Ki) worked out at 408 nM at Adenosine receptor A3 [20], 39 nM on Adenosine receptor A2b [21] and 2.51 nM on Adenosine receptor A2a [22]. The Ratio turned out to be 0.095 in experiment [1] and 0.024 in [6]. For the same molecule, the inhibition in experiment [2] is 23%.
